Screens (PubChem)
CAL PDZ FP-1 = CAL PDZ peptide-binding inhibitors, primary screen, biochemical, fluorescence polarization, Cer-tagged CAL PDZ, HTS; Golgi-associated PDZ and coiled-coil motif-containing protein (Homo sapiens), Q9HD26; purified CAL PDZ, TMR-peptide fluorescence polarization, 1 h; inhibition, % at 20 µM; 330,000 tested, 0.02% active;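 active = highest replicate inhibition of at least 40%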
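material = purified tagged CAL PDZ domain construct (CerCALP) | buffer or medium = sodium phosphate/NaCl buffer pH 7.4 with TCEP, IgG, Thesit | reagent = TMR-labelled reporter peptide T*-PRC34 bound in PDZ groove | incubation = 1 h room-temperature incubation prior to read | measured by = fluorescence polarization (mP) | evaluation = percent inhibition from loss of millipolarization | control set = unlabelled peptide and DMSO controls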
CAL PDZ FP-2 = untagged CAL PDZ binding inhibitors, primary screen, biochemical, fluorescence polarization, HTS | inhibition, % at 24.9 µM | AID 602252, 2012 | purified CAL PDZ, TMR-peptide fluorescence polarization, 1 h | 300,000 tested, 0.92% active;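 active = mean inhibition of at least 30% with at least half of replicates also reaching 30%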
DYRK1A inh = rat Dyrk1A kinase inhibitors, primary screen, biochemical, single point, plate reader; Dual specificity tyrosine-phosphorylation-regulated kinase 1A (Rattus norvegicus), Q63470; AID 504441, 2011; inhibition, % at 12.5 µM; 310,000 tested, 0.43% active; ADP-Glo luminescence, NFATc1 peptide; in the data active = inhibition above about 50%
ARNT TACC3 PPI = disruptors of ARNT/TACC3 protein interaction, primary screen, biochemical, AlphaScreen, single concentration; inhibition, % at 9.99 µM; AlphaScreen His-ARNT PAS-B/GST-TACC3 binding, luminescence; TACC3 fragment carries E629A point mutation; 390,000 tested, 0.66% active; Transforming acidic coiled-coil-containing protein 3 (Homo sapiens), Q9Y6A5;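 active = mean inhibition of replicates at least 50% and at least half of replicates each reaching 50%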
Each line names hits and unclear results; the compound was inactive in the other large screens. Compounds with a hit are over-represented: about 1.4% of the library has one in this group of screens.

O=C(NCc1ccc2c(c1)OCO2)c1ccc(Cl)nc1	CAL PDZ FP-2 98.9
Cc1cc(C(=O)NCc2ccc3c(c2)OCO3)ccc1[N+](=O)[O-]	CAL PDZ FP-2 68.9 (no result: CAL PDZ FP-1)
CO[C@H]1CN(C)C(=O)c2ccc(NC(=O)C3CCOCC3)cc2OC[C@@H](C)N(C(C)=O)C[C@H]1C	none (no result: CAL PDZ FP-1, CAL PDZ FP-2, DYRK1A inh)
Cc1ccc(/C(N)=N/OC(=O)c2cccs2)cc1	none
O=C(CNC(=O)c1ccccc1)N/N=C/c1cc(Br)ccc1O	none
COc1cc(/C=N/NC(=O)/C(=C/c2ccccc2)CCO)ccc1O	none
CC(C)(C)N(Cc1ccccc1)C(=O)c1cccs1	none
Cc1noc(C)c1S(=O)(=O)N(C)C[C@@H]1OCCCC[C@@H](C)Oc2ccc(NS(=O)(=O)c3cccs3)cc2C(=O)N([C@@H](C)CO)C[C@@H]1C	none (no result: CAL PDZ FP-1, CAL PDZ FP-2, DYRK1A inh)
O=C(N/N=C/c1cc(Br)ccc1O)C(c1ccncc1)N1CCOCC1 (configuration not stated)	ARNT TACC3 PPI 58.3
COc1ccc(/C=N/NC(=O)c2cc[n+]([O-])cc2)cc1O	ARNT TACC3 PPI 71.6 (no result: CAL PDZ FP-2)
O=C(Nc1ccc2c(c1)nc1n2CCN(Cc2ccccc2)C1)c1cccs1	ARNT TACC3 PPI 42.5
O=C(NCc1ccccn1)c1ccc(-c2ccccc2)cc1	none
N/N=C(\c1ccccc1)c1cc(Br)ccc1N	CAL PDZ FP-2 47.4 (no result: CAL PDZ FP-1)
Clc1ccccc1-c1nc(/C=N/N2CCOCC2)c2ccccn12	none
O=C(NCc1ccccn1)NC12CC3CC(CC(C3)C1)C2	CAL PDZ FP-2 76.1
O=C(NCc1ccccc1Cl)C1CCN(S(=O)(=O)N2CCC3(CC2)OCCO3)CC1	none
CC(=O)Nc1ccc(NC(=O)COC(=O)COc2ccc3ccccc3c2)cc1	CAL PDZ FP-2 104.7
O=C(NNc1ncccc1-n1cccc1)c1ccc(Cl)cc1	none (no result: DYRK1A inh)
C[C@@H]1CN([C@H](C)CO)C(=O)Cc2cc(NS(=O)(=O)c3ccc(Cl)cc3)ccc2O[C@H]1CN(C)S(C)(=O)=O	none (no result: CAL PDZ FP-1, CAL PDZ FP-2, DYRK1A inh)
COCCCNC(=O)C1CC(=O)OC1c1ccc(OC)c(OC)c1 (configuration not stated)	CAL PDZ FP-2 42
COc1cccc(C(=O)N2C[C@H]3[C@@H](c4ccccc42)[C@H](CO)N3C(=O)c2ccc(F)cc2)c1	none (no result: CAL PDZ FP-1, CAL PDZ FP-2, DYRK1A inh)
S=C(NCCN1CCOCC1)N/N=C/c1ccccc1	none (no result: CAL PDZ FP-1)
CC(=O)Nc1cccc(/C(C)=N/NS(=O)(=O)c2ccccc2)c1	none (no result: ARNT TACC3 PPI)
O=C(CSc1ccc2nnc(-c3ccccn3)n2n1)NCc1ccco1	ARNT TACC3 PPI 61.3 (no result: CAL PDZ FP-2)
O=C(CNC(=O)c1ccncc1)N/N=C/c1cc(Br)ccc1O	ARNT TACC3 PPI 46.4
COc1ccc(NC(=O)COC(=O)COc2cccc(Br)c2)cc1OC	CAL PDZ FP-2 35.7 (no result: DYRK1A inh)
O=C(N/N=C/c1c[nH]c2ccccc12)c1ccccc1	CAL PDZ FP-2 37.5
O=C(C[C@H]1C[C@@H]2c3cc(NS(=O)(=O)c4ccc(F)cc4)ccc3O[C@@H]2[C@@H](CO)O1)N1CCOCC1	none (no result: CAL PDZ FP-1, CAL PDZ FP-2, DYRK1A inh)
O=C(NCc1csc(-c2cccs2)n1)C1CCCCC1	CAL PDZ FP-2 32.6 (no result: DYRK1A inh)
O=C(O)CCN1C(=O)/C(=C\c2ccc(-c3nc4ccccc4s3)o2)SC1=S	ARNT TACC3 PPI 67.3 (no result: CAL PDZ FP-2)
c1cnc2c(SCc3ccc(-c4nnco4)cc3)cccc2c1	ARNT TACC3 PPI 59.5 (no result: CAL PDZ FP-2)
COc1ccc(CCNC(=O)C(=O)c2c(C)[nH]c3ccccc23)cc1	none
COC(=O)C(CC#Cc1ccc2c(c1)[C@]1(C(=O)N2)[C@H](C(=O)N2CCCCCCC2)[C@H]2C(=O)O[C@H](c3ccccc3)[C@H](c3ccccc3)N2[C@@H]1c1ccc(OCCO)cc1)C(=O)OC	none (no result: CAL PDZ FP-1, CAL PDZ FP-2, DYRK1A inh)
Cc1ccc(NC(=O)c2ccc(S(=O)(=O)N3CCC(C)CC3)cc2)nc1	CAL PDZ FP-2 47.9
CNS(=O)(=O)c1cccc(C(=O)OCC(=O)c2ccc3c(c2)OCCO3)c1	CAL PDZ FP-2 45.2
O=C(Cn1c(=O)oc2cc(S(=O)(=O)N3CCCC3)ccc21)Nc1ccccc1Br	CAL PDZ FP-2 60.6
Cc1nc(C)c(C(=O)C2=C(O)C(=O)N(CCN(C)C)C2c2ccco2)s1 (configuration not stated)	none
COc1ccccc1CN(C)S(=O)(=O)c1cccs1	CAL PDZ FP-2 64
